Source: PubChem (several laboratories)
Sampled rows, rich in hits. Any-hit rate of the full collection: about 1.7%.
CCR6 antag: CCR6 receptor antagonists, primary screen, cell-based, CHO-K1, luminescence, beta-arrestin, uHTS; C-C chemokine receptor type 6 (Homo sapiens), P51684; CHO-K1 CCR6 PathHunter beta-arrestin, CCL20-stimulated; inhibition, % at 20 µM; 340,000 compounds, 0.49% hits; AID 493098, 2011;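 active = compounds whose inhibition of the agonist-driven luminescence signal at 20 µM reaches about 50%, limit read from the data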;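 note: cells stimulated with CCL20 at 14 nM final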
APJ antagonist: antagonists of human apelin receptor APJ, primary screen, CHO-K1 cells, beta-arrestin complementation, luminescence | P35414 | inhibition, % at 20 µM | 330,000 compounds, 0.32% hits | AID 2521, 2010;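 active = inhibition above about 40% at 20 µM, limit read from the data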;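 note: cells challenged with 10 nM apelin-13 agonist together with compound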
Target sequence (P35414 whole entry, looked up): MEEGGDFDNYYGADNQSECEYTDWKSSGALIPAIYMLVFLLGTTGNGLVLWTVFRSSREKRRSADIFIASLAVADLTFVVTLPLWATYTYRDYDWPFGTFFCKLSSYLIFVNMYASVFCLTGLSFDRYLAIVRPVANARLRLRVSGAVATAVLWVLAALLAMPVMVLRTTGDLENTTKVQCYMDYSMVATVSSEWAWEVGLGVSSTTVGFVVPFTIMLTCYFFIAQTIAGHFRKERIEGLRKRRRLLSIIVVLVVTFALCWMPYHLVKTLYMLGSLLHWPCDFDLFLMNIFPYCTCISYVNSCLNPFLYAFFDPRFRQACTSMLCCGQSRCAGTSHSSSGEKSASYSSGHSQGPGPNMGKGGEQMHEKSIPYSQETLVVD
B2AR ag: beta2AR agonists driving receptor internalization, primary screen, cell-based, FAP fluorogen, flow cytometry | Am2.2-beta2AR cells | 340,000 compounds, 0.43% hits | response, % (concentration not given with the values) | AID 504454, 2011 | Beta-2 adrenergic receptor (Homo sapiens), P07550;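 active = response above a set limit, near 3 SD of response in nonfluorescent compounds, cut at about 42% in these data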
APJ ag: agonists of human apelin receptor APJ, primary screen, CHO-K1 cells, PathHunter beta-arrestin, luminescence | P35414 | 330,000 compounds, 0.11% hits | activation, % at 20 µM | AID 2520, 2010 | 0% DMSO wells, 100% apelin;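 active = activation more than six SD over the plate average, tested at 20 µM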
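Assay system: CHO-K1 cells stably expressing ProLink-tagged human APJ and arrestin–beta-gal acceptor. Compound dosing: 20 µM single point, 1% DMSO. Times: 16-18 h seeding, 90 min dark compound exposure, 60 min detection. Detection: beta-gal luminescence. Evaluation: APJ–arrestin association signal. Controls: negative DMSO alone, positive Apelin-13 at 10 nM.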
PfGluPho inh: PfG6PD enzyme inhibitors, primary screen, biochemical, fluorescence intensity, uHTS | inhibition, % at 20 µM | AID 504690, 2011 | 350,000 compounds, 0.78% hits | glucose-6-phosphate dehydrogenase-6-phosphogluconolactonase (Plasmodium falciparum 3D7) | PfGluPho enzyme, NADPH resazurin-diaphorase fluorescence;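 active = inhibition reaching at least a set limit at 20 µM in the primary screen, cut at about 59% in these data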
CXCR6 block: CXCR6 receptor inhibitors, primary screen, cell-based, beta-arrestin, luminescence, CHO-K1 PathHunter, 1536-well; C-X-C chemokine receptor type 6 (Homo sapiens), O00574; inhibition, % at 20 µM; 360,000 compounds, 0.36% hits; in the data active = inhibition above about 34%, passing the limit was not always enough;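 note: antagonist mode with CXCL16 agonist at 10 nM final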
Target sequence (O00574 whole entry, looked up): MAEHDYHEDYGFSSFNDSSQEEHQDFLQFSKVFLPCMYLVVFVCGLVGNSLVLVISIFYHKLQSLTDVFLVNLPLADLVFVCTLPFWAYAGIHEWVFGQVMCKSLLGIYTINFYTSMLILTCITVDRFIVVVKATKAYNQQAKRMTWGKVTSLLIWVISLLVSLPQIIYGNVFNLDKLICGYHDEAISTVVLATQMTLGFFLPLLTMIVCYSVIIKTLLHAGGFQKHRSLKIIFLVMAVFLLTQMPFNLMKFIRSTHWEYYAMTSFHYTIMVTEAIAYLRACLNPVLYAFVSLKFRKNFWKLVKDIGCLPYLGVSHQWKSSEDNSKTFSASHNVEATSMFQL
B2AR ag CP1: beta2AR agonists via receptor internalization, confirmation, cell-based, FAP fluorogen, flow cytometry, single point, cherry pick 1 | shares compounds with B2AR ag | Am2.2-beta2AR cells, FAP surface receptor; active compounds read low | percent response (surface receptor), % at 10 µM | 1,100 compounds, 25% hits;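 active = surface receptor percent response at or below 58%, roughly 3 SD from nonfluorescent compounds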
B2AR FAP counter: flagged in Am2.2 fluorescence counterscreen for beta-2AR agonists; calls only at 10 µM; 1,100 tested, under 10 active; Am2.2 cells, FAP fluorogen flow cytometry; active compounds read low; shares compounds with B2AR ag;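 active = percent response below a set limit in fluorescence channel 1 and below 50% in channel 8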
Large screens that a line does not name were inactive (follow-up assays come after a bar, where shown).

Brc1cccc(-c2nnc3n2CCCCC3)c1	none
CN(C)CCCn1cnc2c(c1=N)C(c1ccccc1)c1ccc3ccccc3c1O2 (stereo unspecified)	B2AR ag 44.5 | B2AR ag CP1 inactive | B2AR FAP counter inactive
CCOC(=O)c1ccc(NC(=O)Cn2nnc(-c3ccccc3)n2)cc1	B2AR ag 64.5 | B2AR ag CP1 1.2 | B2AR FAP counter inactive
Cc1ccccc1OCc1nc(-c2ccc(NC(=O)c3cccs3)cc2)no1	none | B2AR ag CP1 inactive | B2AR FAP counter inactive
CC(=O)Oc1ccccc1C(=O)Nc1ccccc1	none
CCc1ccc(C(=O)COC(=O)CNC(=O)c2ccco2)cc1	none
COc1ccc(CN(Cc2cccn2C)S(=O)(=O)c2ccc(F)cc2)cc1	none
COc1cc(C(C)=O)ccc1OCC(O)CNCC(O)c1ccccc1 (stereo unspecified)	none | B2AR ag CP1 inactive | B2AR FAP counter inactive
CC(=O)Nc1ccc(S(=O)(=O)N2CCCCC2c2cccnc2)cc1 (stereo unspecified)	none | B2AR ag CP1 20.5 | B2AR FAP counter inactive
CC12CCC(O)CC1=CCC1C2CCC2(C)C(c3ccn[nH]3)CCC12 (stereo unspecified)	B2AR ag 44.1 (no result: APJ antagonist, APJ ag) | B2AR ag CP1 inactive | B2AR FAP counter inactive
CCCCn1c(N)c(N(CC)C(=O)c2ccc3c(c2)S(=O)(=O)c2ccccc2C3=O)c(=O)[nH]c1=O	B2AR ag 54.9 | B2AR ag CP1 inactive | B2AR FAP counter inactive
O=C(Nc1ccc(Br)cc1)c1cccc(S(=O)(=O)Nc2cnc3ccccc3c2)c1	B2AR ag 47 | B2AR ag CP1 inactive | B2AR FAP counter inactive
CC(O)CC(=O)NOCc1ccccc1 (stereo unspecified)	none (no result: APJ antagonist, APJ ag)
Cc1cc(C)c(C)c(S(=O)(=O)N2CCN(C(=O)C3CSC4(C)CCC(=O)N34)CC2)c1C (stereo unspecified)	none
Cc1cccc(NC(=O)c2sc3nc(C)nc(N4CCOCC4)c3c2C)c1	none (no result: CCR6 antag, APJ antagonist, B2AR ag, APJ ag)
C[C@H](CO)N1C[C@H](C)[C@H](CN(C)C(=O)Nc2ccc(N3CCN(C)CC3)cc2)OCc2cnnn2CCCC1=O	none (no result: CCR6 antag, APJ antagonist, B2AR ag, APJ ag)
Cc1ccc(N(C)S(=O)(=O)c2cc(-c3cnc(C4CC4)o3)ccc2C)cc1	B2AR ag 103.5 | B2AR ag CP1 1.5 | B2AR FAP counter inactive
O=C(CC1Oc2ccccc2NC1=O)NCCc1ccccc1 (stereo unspecified)	B2AR ag 44.0 | B2AR ag CP1 inactive | B2AR FAP counter inactive
Cc1ccccc1OCc1nc(-c2ccc(NC(=O)c3ccco3)cc2)no1	none | B2AR ag CP1 inactive | B2AR FAP counter inactive
COc1ccc(CNCCC(c2ccc(OC(C)C)cc2)c2ccccc2OC)cc1 (stereo unspecified)	none | B2AR ag CP1 inactive | B2AR FAP counter inactive
C=CCn1c(CCNC(=O)c2cccs2)nnc1SCC(=O)c1ccc(Cl)cc1	B2AR ag 90.1 | B2AR ag CP1 31.1 | B2AR FAP counter inactive
CCSc1nc2ccccc2n1C(=O)c1ccc(S(=O)(=O)N2CCCCCC2)cc1	B2AR ag 52.8 | B2AR ag CP1 56.6 | B2AR FAP counter inactive
CC1=C(C#N)C(c2cn(-c3ccccc3)nc2-c2cccs2)C(C#N)=C(C)N1	B2AR ag 108.4 | B2AR ag CP1 12.6 | B2AR FAP counter inactive
CCOC(=O)c1cnc(Nc2nc3ccccc3o2)nc1CSc1ncccn1	none (no result: B2AR ag, CXCR6 block)
COc1ccc(C)cc1-n1c(SCC(=O)N2CCOCC2)nc2ccccc2c1=O	none (no result: CCR6 antag, APJ antagonist, B2AR ag, APJ ag)
O=C(COc1ccccc1)Nc1ccc(S(=O)(=O)N2CCCCCC2)cc1	none
CCOc1ccc(NC(=O)c2sc3nc(C)nc(N4CCOCC4)c3c2C)cc1	B2AR ag 69.4 | B2AR ag CP1 inactive | B2AR FAP counter inactive
COCCn1c(=S)[nH]c2ccc(N(C)C)cc2c1=O	B2AR ag 45.1 | B2AR ag CP1 inactive | B2AR FAP counter inactive
Cc1[nH]n(-c2ccccc2)c(=O)c1N=Nc1ccc2c(c1)OCCO2	none
CCC(C)(C)C(=O)Nc1ccc(OC)cc1[N+](=O)[O-]	none
CN(C)S(=O)(=O)c1ccc2[nH]cc(/C=C/c3nc4ccccc4c(=O)n3-c3ccccc3)c2c1	none
O=S(=O)(c1ccc(F)cc1)N1CCN(CC(O)COCC2CCCO2)CC1 (stereo unspecified)	none
CN(C)S(=O)(=O)c1ccc(C(=O)OC2CCOC2=O)cc1 (stereo unspecified)	none
O=C1C=C(NC2CCCC2)CC(c2ccccc2)C1 (stereo unspecified)	none | B2AR ag CP1 inactive | B2AR FAP counter inactive
Cc1c(Br)c([N+](=O)[O-])nn1CCCC(=O)Nc1sc2c(c1C#N)CCC2	B2AR ag 59.4 | B2AR ag CP1 inactive | B2AR FAP counter inactive
Cn1c(CNC(=O)c2ccc3c(c2)OCO3)nnc1SCC(=O)Nc1ccccc1F	none
COc1ccc(NS(=O)(=O)c2cccc(C(=O)NNC(=O)c3ccc(=O)[nH]c3)c2)cc1	none
C=CCn1c(CCNC(=O)c2cccs2)nnc1SCC(=O)Nc1cccc(Cl)c1C	B2AR ag 60.3 | B2AR ag CP1 inactive | B2AR FAP counter inactive
COc1ccccc1C(CCNCc1ccc(N(C)C)cc1)c1ccc(OC(C)C)cc1 (stereo unspecified)	B2AR ag 64.7 | B2AR ag CP1 inactive | B2AR FAP counter inactive
Cc1ccc(NC(=O)c2cnn(-c3ccccc3)c2C)cc1	none
CC1=C(C(=O)Nc2ccc(C(=O)N3CCN(c4ccccc4F)CC3)cc2)SCCO1	B2AR ag 72.9 | B2AR ag CP1 21.1 | B2AR FAP counter inactive
O=c1nc2sc3ccccc3n2c(=O)n1-c1cccc(Cl)c1	none
CCOc1ccc2oc(C(=O)NCC(C)(C)CN(C)C)c(C)c2c1	B2AR ag 55.4 | B2AR ag CP1 inactive | B2AR FAP counter inactive
O=C(Nc1ccccc1)O/N=C/c1ccc(F)cc1	none
O=C(CCc1ccccc1)N=C1SC2CS(=O)(=O)CC2N1Cc1ccc(F)cc1 (stereo unspecified)	none
CCc1ccc(C(=O)Nc2cc(C)on2)o1	none
Cn1nnnc1Sc1ncnc2scc(-c3cc4ccccc4o3)c12	B2AR ag 53.3 | B2AR ag CP1 57.0 | B2AR FAP counter inactive
